Values after ≈ are worked out from the molar mass of the structure shown. Active and inactive are the calls of the source. The calls are words filed in the database; no cut-off is given here.
What was measured:
Staphylococcus aureus = test: Antibacterial activity against Staphylococcus aureus after 18 hrs by broth microdilution method; format: functional
Outline: (§1)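 Broth microdilution; compounds dissolved in DMSO (10 mg in 1 mL), serially diluted in Mueller-Hinton medium to 0.2–100 µg/mL. MIC taken as lowest concentration giving no visible growth. DMSO solvent control at matching dilutions.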

Escherichia coli = test: Antibacterial activity against Escherichia coli after 18 hrs by broth microdilution method; format: functional; outline: as §1
[1] = test system: Mycobacterium tuberculosis; test: Inhibition of Mycobacterium tuberculosis His6-tagged InhA expressed in Escherichia coli BL21 using trans-2-dodecenoyl-coA as substrate at 50 uM

For `Cc1ccc(C)n1-c1ccccc1NC(=S)Nc1ccc(Cl)c(Cl)c1`, the MIC (Staphylococcus aureus) was 0.2 µg/mL (≈ 0.512 µM), the MIC (Escherichia coli) was 0.2 µg/mL (≈ 0.512 µM) and the inhibition [1] was 13%.
`CC(=O)N1N=C(c2ccc(-n3cccc3)cc2)CC1c1ccc(Cl)cc1Cl` (configuration not stated) was tested, and the MIC (Staphylococcus aureus) was 50 µg/mL (≈ 126 µM) and the MIC (Escherichia coli) was 25 µg/mL (≈ 62.8 µM).
Molecule `CC(=O)N1N=C(c2ccc(-n3cccc3)cc2)CC1c1cccc(Br)c1` (configuration not stated) has an MIC (Staphylococcus aureus) of 50 µg/mL (≈ 122 µM) and an MIC (Escherichia coli) of 25 µg/mL (≈ 61.2 µM).
`CC(=O)N1N=C(c2ccc(-n3cccc3)cc2)CC1c1ccccc1Br` (configuration not stated) was tested, and the MIC (Staphylococcus aureus) was 100 µg/mL (≈ 245 µM) and the MIC (Escherichia coli) was 50 µg/mL (≈ 122 µM).
Molecule `Clc1ccc(-c2cc(-c3ccc(-n4cccc4)cc3)on2)c(Cl)c1` has an MIC (Staphylococcus aureus) of 25 µg/mL (≈ 70.4 µM) and an MIC (Escherichia coli) of 50 µg/mL (≈ 141 µM).
`Cc1ccc(C)n1-c1ccccc1NC(=S)Nc1ccc([N+](=O)[O-])cc1` gave an MIC (Staphylococcus aureus) of 0.2 µg/mL (≈ 0.546 µM) and an MIC (Escherichia coli) of 0.4 µg/mL (≈ 1.09 µM).
For `CCn1cc(C(=O)O)c(=O)c2cc(F)c(N3CCNCC3)cc21` [NORFLOXACIN], the MIC (Staphylococcus aureus) was 2.02 µg/mL (≈ 6.33 µM) and the MIC (Escherichia coli) was 4 µg/mL (≈ 12.5 µM).
Molecule `CC(=O)N1N=C(c2ccc(-n3cccc3)cc2)CC1c1ccc(F)cc1` (configuration not stated) has an MIC (Staphylococcus aureus) of 12.5 µg/mL (≈ 36 µM) and an MIC (Escherichia coli) of 12.5 µg/mL (≈ 36 µM).
`COc1ccc(C2CC(c3ccc(-n4cccc4)cc3)=NN2C(C)=O)cc1OC` (configuration not stated) gave an MIC (Staphylococcus aureus) of 25 µg/mL (≈ 64.2 µM) and an MIC (Escherichia coli) of 12.5 µg/mL (≈ 32.1 µM).
Work on `COc1cccc(/C=C/C(=O)c2ccc(-n3cccc3)cc2)c1` yielded an MIC (Staphylococcus aureus) of 25 µg/mL (≈ 82.4 µM) and an MIC (Escherichia coli) of 12.5 µg/mL (≈ 41.2 µM).
In the case of `Fc1ccc(-c2cc(-c3ccc(-n4cccc4)cc3)on2)cc1`, the MIC (Staphylococcus aureus) is reported as 25 µg/mL (≈ 82.1 µM) and the MIC (Escherichia coli) is reported as 12.5 µg/mL (≈ 41.1 µM).
`CC(C)c1ccc(/C=C/C(=O)c2ccc(-n3cccc3)cc2)cc1` showed an MIC (Staphylococcus aureus) of 12.5 µg/mL (≈ 39.6 µM) and an MIC (Escherichia coli) of 12.5 µg/mL (≈ 39.6 µM).
`O=C(/C=C/c1ccc(F)cc1)c1ccc(-n2cccc2)cc1` gave an MIC (Staphylococcus aureus) of 25 µg/mL (≈ 85.8 µM) and an MIC (Escherichia coli) of 12.5 µg/mL (≈ 42.9 µM).
With `Oc1cc(Cl)ccc1Oc1ccc(Cl)cc1Cl` the inhibition [1] was > 99%.
In the case of `COc1cccc(C2CC(c3ccc(-n4cccc4)cc3)=NN2C(C)=O)c1` (configuration not stated), the MIC (Staphylococcus aureus) is reported as 25 µg/mL (≈ 69.6 µM) and the MIC (Escherichia coli) is reported as 50 µg/mL (≈ 139 µM).
`Clc1cccc(Cl)c1-c1cc(-c2ccc(-n3cccc3)cc2)on1` gave an MIC (Staphylococcus aureus) of 25 µg/mL (≈ 70.4 µM) and an MIC (Escherichia coli) of 50 µg/mL (≈ 141 µM).
Molecule `O=C(/C=C/c1ccccc1O)c1ccc(-n2cccc2)cc1` has an MIC (Staphylococcus aureus) of 50 µg/mL (≈ 173 µM) and an MIC (Escherichia coli) of 50 µg/mL (≈ 173 µM).
`CC(=O)N1N=C(c2ccc(-n3cccc3)cc2)CC1c1cccc(Oc2ccccc2)c1` (configuration not stated) gave an MIC (Staphylococcus aureus) of 100 µg/mL (≈ 237 µM) and an MIC (Escherichia coli) of 50 µg/mL (≈ 119 µM).
For `c1coc(-c2cc(-c3ccc(-n4cccc4)cc3)on2)c1`, the MIC (Staphylococcus aureus) was 50 µg/mL (≈ 181 µM) and the MIC (Escherichia coli) was 25 µg/mL (≈ 90.5 µM).
Work on `CC(=O)N1N=C(c2ccc(-n3cccc3)cc2)CC1c1ccc(C)cc1` (configuration not stated) yielded an MIC (Staphylococcus aureus) of 25 µg/mL (≈ 72.8 µM) and an MIC (Escherichia coli) of 12.5 µg/mL (≈ 36.4 µM).
With `COc1ccc(/C=C/C(=O)c2ccc(-n3cccc3)cc2)cc1OC` the MIC (Staphylococcus aureus) was 12.5 µg/mL (≈ 37.5 µM) and the MIC (Escherichia coli) was 12.5 µg/mL (≈ 37.5 µM).
`CC(=O)N1N=C(c2ccc(-n3cccc3)cc2)CC1c1ccco1` (configuration not stated) gave an MIC (Staphylococcus aureus) of 50 µg/mL (≈ 157 µM) and an MIC (Escherichia coli) of 100 µg/mL (≈ 313 µM).
With `COc1ccc(-c2cc(-c3ccc(-n4cccc4)cc3)on2)cc1OC` the MIC (Staphylococcus aureus) was 25 µg/mL (≈ 72.2 µM) and the MIC (Escherichia coli) was 25 µg/mL (≈ 72.2 µM).
Molecule `COc1ccc(/C=C/C(=O)c2ccc(-n3cccc3)cc2)cc1` has an MIC (Staphylococcus aureus) of 25 µg/mL (≈ 82.4 µM) and an MIC (Escherichia coli) of 12.5 µg/mL (≈ 41.2 µM).
For `O=C(/C=C/c1c(Cl)cccc1Cl)c1ccc(-n2cccc2)cc1`, the MIC (Staphylococcus aureus) was 25 µg/mL (≈ 73.1 µM) and the MIC (Escherichia coli) was 50 µg/mL (≈ 146 µM).
With `CC(=O)N1N=C(c2ccc(-n3cccc3)cc2)CC1c1c(Cl)cccc1Cl` (configuration not stated) the MIC (Staphylococcus aureus) was 25 µg/mL (≈ 62.8 µM) and the MIC (Escherichia coli) was 50 µg/mL (≈ 126 µM).
Work on `Cc1ccc(-c2cc(-c3ccc(-n4cccc4)cc3)on2)cc1` yielded an MIC (Staphylococcus aureus) of 25 µg/mL (≈ 83.2 µM) and an MIC (Escherichia coli) of 12.5 µg/mL (≈ 41.6 µM).
With `CC(=O)N1N=C(c2ccc(-n3cccc3)cc2)CC1c1ccccc1` (configuration not stated) the MIC (Staphylococcus aureus) was 50 µg/mL (≈ 152 µM) and the MIC (Escherichia coli) was 50 µg/mL (≈ 152 µM).
In the case of `O=C(/C=C/c1cccc(Br)c1)c1ccc(-n2cccc2)cc1`, the MIC (Staphylococcus aureus) is reported as 50 µg/mL (≈ 142 µM) and the MIC (Escherichia coli) is reported as 25 µg/mL (≈ 71 µM).
`CC(=O)N1N=C(c2ccc(-n3cccc3)cc2)CC1c1cccc(Cl)c1Cl` (configuration not stated) was tested, and the MIC (Staphylococcus aureus) was 25 µg/mL (≈ 62.8 µM) and the MIC (Escherichia coli) was 50 µg/mL (≈ 126 µM).
`c1ccc(-c2cc(-c3ccc(-n4cccc4)cc3)on2)cc1` was tested, and the MIC (Staphylococcus aureus) was 50 µg/mL (≈ 175 µM) and the MIC (Escherichia coli) was 25 µg/mL (≈ 87.3 µM).
`CC(=O)N1N=C(c2ccc(-n3cccc3)cc2)CC1c1ccc(Cl)cc1` (configuration not stated) showed an MIC (Staphylococcus aureus) of 25 µg/mL (≈ 68.7 µM) and an MIC (Escherichia coli) of 50 µg/mL (≈ 137 µM).
Molecule `O=C(/C=C/c1ccccc1)c1ccc(-n2cccc2)cc1` has an MIC (Staphylococcus aureus) of 25 µg/mL (≈ 91.5 µM) and an MIC (Escherichia coli) of 25 µg/mL (≈ 91.5 µM).
`O=C(/C=C/c1ccc(Cl)cc1Cl)c1ccc(-n2cccc2)cc1` was tested, and the MIC (Staphylococcus aureus) was 50 µg/mL (≈ 146 µM) and the MIC (Escherichia coli) was 50 µg/mL (≈ 146 µM).
`Cc1ccc(C)n1-c1ccccc1NC(=S)Nc1ccc(F)cc1` was tested, and the MIC (Staphylococcus aureus) was 0.8 µg/mL (≈ 2.36 µM) and the MIC (Escherichia coli) was 0.8 µg/mL (≈ 2.36 µM).
Work on `Cc1ccc(C)n1-c1ccccc1NC(=S)Nc1cccc(Br)c1` yielded an MIC (Staphylococcus aureus) of 0.2 µg/mL (≈ 0.5 µM) and an MIC (Escherichia coli) of 0.2 µg/mL (≈ 0.5 µM).
`O=C(O)c1cn(C2CC2)c2cc(N3CCNCC3)c(F)cc2c1=O` [CIPROFLOXACIN] showed an MIC (Staphylococcus aureus) of 0.15 µg/mL (≈ 0.453 µM).
With `Clc1cccc(-c2cc(-c3ccc(-n4cccc4)cc3)on2)c1Cl` the MIC (Staphylococcus aureus) was 50 µg/mL (≈ 141 µM) and the MIC (Escherichia coli) was 25 µg/mL (≈ 70.4 µM).
`O=C(/C=C/c1ccccc1Cl)c1ccc(-n2cccc2)cc1` gave an MIC (Staphylococcus aureus) of 25 µg/mL (≈ 81.2 µM) and an MIC (Escherichia coli) of 50 µg/mL (≈ 162 µM).
For `Clc1ccc(-c2cc(-c3ccc(-n4cccc4)cc3)on2)cc1`, the MIC (Staphylococcus aureus) was 25 µg/mL (≈ 77.9 µM) and the MIC (Escherichia coli) was 25 µg/mL (≈ 77.9 µM).
For `CC(=O)N1N=C(c2ccc(-n3cccc3)cc2)CC1c1ccccc1Cl` (configuration not stated), the MIC (Staphylococcus aureus) was 50 µg/mL (≈ 137 µM) and the MIC (Escherichia coli) was 25 µg/mL (≈ 68.7 µM).
Molecule `Cc1ccc(C)n1-c1ccccc1NC(=S)Nc1ccccc1Br` has an MIC (Staphylococcus aureus) of 1.6 µg/mL (≈ 4 µM) and an MIC (Escherichia coli) of 0.8 µg/mL (≈ 2 µM).
`Cc1ccc(C)n1-c1ccccc1NC(=S)Nc1ccccc1` was tested, and the MIC (Staphylococcus aureus) was 0.8 µg/mL (≈ 2.49 µM) and the MIC (Escherichia coli) was 0.2 µg/mL (≈ 0.622 µM).
Molecule `O=C(/C=C/c1cccc(Cl)c1Cl)c1ccc(-n2cccc2)cc1` has an MIC (Staphylococcus aureus) of 25 µg/mL (≈ 73.1 µM) and an MIC (Escherichia coli) of 50 µg/mL (≈ 146 µM).
For `Cc1ccc(C)n1-c1ccccc1NC(=S)Nc1cccc(Cl)c1`, the MIC (Staphylococcus aureus) was 0.2 µg/mL (≈ 0.562 µM) and the MIC (Escherichia coli) was 0.4 µg/mL (≈ 1.12 µM).
For `O=C(/C=C/c1ccc(Cl)cc1)c1ccc(-n2cccc2)cc1`, the MIC (Staphylococcus aureus) was 50 µg/mL (≈ 162 µM) and the MIC (Escherichia coli) was 50 µg/mL (≈ 162 µM).
`COc1ccc(C2CC(c3ccc(-n4cccc4)cc3)=NN2C(C)=O)c(OC)c1` (configuration not stated) showed an MIC (Staphylococcus aureus) of 25 µg/mL (≈ 64.2 µM) and an MIC (Escherichia coli) of 12.5 µg/mL (≈ 32.1 µM).
With `Cc1ccc(C)n1-c1ccccc1NC(=S)Nc1ccc(Cl)cc1` the MIC (Staphylococcus aureus) was 0.2 µg/mL (≈ 0.562 µM), the MIC (Escherichia coli) was 0.2 µg/mL (≈ 0.562 µM) and the inhibition [1] was “inactive”.
With `Cc1ccc(NC(=S)Nc2ccccc2-n2c(C)ccc2C)cc1` the MIC (Staphylococcus aureus) was 0.4 µg/mL (≈ 1.19 µM) and the MIC (Escherichia coli) was 6.25 µg/mL (≈ 18.6 µM).
`Brc1ccccc1-c1cc(-c2ccc(-n3cccc3)cc2)on1` showed an MIC (Staphylococcus aureus) of 50 µg/mL (≈ 137 µM) and an MIC (Escherichia coli) of 50 µg/mL (≈ 137 µM).
Work on `c1ccc(Oc2cccc(-c3cc(-c4ccc(-n5cccc5)cc4)on3)c2)cc1` yielded an MIC (Staphylococcus aureus) of 50 µg/mL (≈ 132 µM) and an MIC (Escherichia coli) of 50 µg/mL (≈ 132 µM).
`O=C(/C=C/c1ccco1)c1ccc(-n2cccc2)cc1` showed an MIC (Staphylococcus aureus) of 25 µg/mL (≈ 95 µM) and an MIC (Escherichia coli) of 25 µg/mL (≈ 95 µM).
For `O=C(/C=C/c1ccccc1Br)c1ccc(-n2cccc2)cc1`, the MIC (Staphylococcus aureus) was 50 µg/mL (≈ 142 µM) and the MIC (Escherichia coli) was 25 µg/mL (≈ 71 µM).
`Brc1cccc(-c2cc(-c3ccc(-n4cccc4)cc3)on2)c1` gave an MIC (Staphylococcus aureus) of 25 µg/mL (≈ 68.5 µM) and an MIC (Escherichia coli) of 25 µg/mL (≈ 68.5 µM).
Work on `O=C(/C=C/c1cccc(Oc2ccccc2)c1)c1ccc(-n2cccc2)cc1` yielded an MIC (Staphylococcus aureus) of 50 µg/mL (≈ 137 µM) and an MIC (Escherichia coli) of 50 µg/mL (≈ 137 µM).
For `Clc1ccccc1-c1cc(-c2ccc(-n3cccc3)cc2)on1`, the MIC (Staphylococcus aureus) was 50 µg/mL (≈ 156 µM) and the MIC (Escherichia coli) was 50 µg/mL (≈ 156 µM).

Source: ChEMBL document CHEMBL3745673, “Synthesis, antimycobacterial screening and ligand-based molecular docking studies on novel pyrrole derivatives bearing pyrazoline, isoxazole and phenyl thiourea moieties” (Eur J Med Chem, 2016)
